Assay outcomes deposited in PubChem by Johns Hopkins Ion Channel Center.
Hits are enriched below; roughly 3.7% of the tested compounds scored in any of these assays.
KCNK9 inh: blocks the human KCNK9 two-pore domain potassium channel. Q9NPC2. HEK293 KCNK9, FluxOR thallium flux fluorescence; stronger effect = lower value. B-score at 10 µM. hit rate 1.2% among 310,000;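 active = ratio B-score over 3 SD below the library mean, with starting fluorescence within 5 SD of its mean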;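 note: negative B-score means less thallium flux so channel inhibition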
hERG rescue: shields human hERG channel from block by proarrhythmic agents; CHO-hERG, FluxOR thallium flux, dofetilide IC70 present; activation (rescue from dofetilide block), less the hit threshold, % at 10 µM; hit rate 0.51% among 310,000;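 active = activation above the mean of controls blocked by dofetilide plus 5 SD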;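 note: thallium influx through hERG after potassium depolarization seen as dye fluorescence rise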
KCNK3 inh: human KCNK3 channel inhibition, primary screen. CHO-KCNK3 thallium flux, FluxOR fluorescence; stronger effect = lower value. O14649. AID 602410. B-score at 10 µM. hit rate 0.84% among 340,000;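 active = B-score under library mean minus 4 SD, starting fluorescence ratio at most library mean plus 5 SD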;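 note: more negative B-score means stronger inhibition of thallium flux through KCNK3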
KCNQ1 pot: potentiates or activates the human KCNQ1 potassium channel | P51787 | CHO-K1 KCNQ1, thallium flux FluxOR fluorescence; stronger effect = higher value | B-score at 10 µM | hit rate 0.35% among 310,000 | AID 2648;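 active = fluorescence ratio B-score, a plate-corrected score, at least three library SD, with initial intensity B-score within 5 SD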
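Doses: Single concentration per compound, DMSO matched to controls | Test system: KCNQ1-transfected CHO-K1 cells | Timing: 90 min dye loading and 20 min compound exposure, both at room temperature | Measured by: Kinetic FluxOR thallium fluorescence, 10-s 1-Hz baseline, 110-s post-stimulus read | Medium: Assay buffer with matched DMSO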
KCNQ1 inh: human KCNQ1 channel inhibition; P51787; hit rate 1.3% among 310,000; B-score at 10 µM; AID 2642; CHO-K1 KCNQ1, FluxOR thallium flux fluorescence; stronger effect = higher value;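 active = compounds whose thallium flux B-score, printed positive for inhibition, exceeds three library SD while starting fluorescence stays within three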;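 note: channel opened by potassium depolarization with thallium stimulus after 20 min compound exposure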
Kir21 block: blocks the mouse Kir2.1 inward-rectifier potassium channel | P35561 | AID 1672 | B-score at 10 µM | hit rate 0.85% among 310,000 | HEK293-Kir2.1, FluxOR thallium flux fluorescence; stronger effect = lower value;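 active = fluorescence ratio B-score at or below minus 3 SD of library scores, with starting-brightness B-score within 2 SD, cut at about -4.2 in these data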;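 note: channel flux triggered by added potassium and thallium sulfate stimulus; B-score of peak minus minimum fluorescence over baseline after thallium stimulus; more negative B-score means stronger Kir2.1 block with less thallium influx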
Target sequence (P35561 whole entry, looked up): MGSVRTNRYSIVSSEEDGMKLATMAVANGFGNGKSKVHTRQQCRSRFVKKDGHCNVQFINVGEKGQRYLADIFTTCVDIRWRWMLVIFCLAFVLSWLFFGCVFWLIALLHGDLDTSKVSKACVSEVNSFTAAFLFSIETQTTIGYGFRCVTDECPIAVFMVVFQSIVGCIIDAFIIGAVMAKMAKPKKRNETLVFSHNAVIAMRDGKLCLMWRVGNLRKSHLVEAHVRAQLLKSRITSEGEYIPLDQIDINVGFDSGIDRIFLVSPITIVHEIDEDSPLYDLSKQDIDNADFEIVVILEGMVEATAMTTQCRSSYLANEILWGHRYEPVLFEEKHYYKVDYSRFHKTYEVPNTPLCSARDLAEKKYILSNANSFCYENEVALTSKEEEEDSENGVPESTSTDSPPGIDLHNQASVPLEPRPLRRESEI
KCNQ1 block val: human KCNQ1 channel inhibition, validation assay | KCNQ1 cell line, FluxOR thallium flux fluorescence | hit rate 93% among 1,600 | shares compounds with KCNQ1 inh | inhibition, % at 10 µM;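 active = primary screen active, with duplicate mean exceeding buffer control mean plus 3 SD of buffer wells, cut at about 28% in these data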;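 note: 0% = buffer control ratio and 100% = XE991 inhibitor control ratio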
CHO Tl flux: counter-screen for KCNQ1 inhibitors: effect in parental CHO cells; AID 588366; parental CHO-K1, FluxOR thallium flux fluorescence ratio; stronger effect = lower value; zero means no signal rise above baseline; fluorescence ratio (Tl flux) at 10 µM; hit rate 21% among 1,600; shares compounds with KCNQ1 inh;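 active = mean of duplicate thallium-flux fluorescence ratios in parental host cells more than 5 SD below the buffer control mean, cut at about 0.38 in these data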;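 note: ratio is peak minus minimum fluorescence divided by baseline fluorescence; actives read low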
KCNQ1 APC inh: confirmation of human KCNQ1 potassium channel inhibitors by electrophysiology; shares compounds with KCNQ1 inh; KCNQ1-CHO cells, automated patch clamp current; calls only at 10 µM; hit rate 20% among 490; AID 624120;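 active = KCNQ1 current drop exceeding 3 SD of negative control wells, seen in both duplicate runs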;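 note: steady state current during a 2 s step from -80 to +40 mV; negative values mean current inhibition and positive values mean potentiation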
KCNQ2 spec: rat KCNQ2 inhibition in KCNQ1 inhibitor specificity screen. shares compounds with KCNQ1 inh. KCNQ2 cells, FluxOR thallium flux fluorescence. inhibition, % at 10 µM. hit rate 71% among 1,600. AID 651746;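 active = mean percent inhibition of the KCNQ2 thallium signal more than 5 SD above the buffer-only control wells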;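 note: KCNQ2 expressed in CHO cells; 0% = buffer control wells and 100% = XE-991 inhibitor control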
KCNQ1 KCNE1 spec: human KCNQ1/KCNE1 inhibition in KCNQ1 specificity screen; inhibition, % at 10 µM; KCNQ1/KCNE1 cells, FluxOR thallium flux fluorescence; AID 652147; shares compounds with KCNQ1 inh; hit rate 77% among 1,600;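 active = mean percent inhibition of duplicate wells above the buffer-only control mean plus 3 SD of those controls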;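 note: 0% = buffer only wells and 100% = XE-991 inhibitor control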
* = called active by the depositor; i = inactive; . = no result shown; + = active, no number.

SMILES	KCNK9 inh	hERG rescue	KCNK3 inh	KCNQ1 pot	KCNQ1 inh	Kir21 block	KCNQ1 block val	CHO Tl flux	KCNQ2 spec	KCNQ1 KCNE1 spec	others
c1ccc2c(N3CCCCC3)nc(N3CCCC3)nc2c1	i	-20.9	i	i	9*	-1.55	36.5*	0.512	i	i
Cc1ccc(S(=O)(=O)N2CCN(CN3C(=O)CC4(CCCC4)C3=O)CC2)cc1	.	.	i	.	.	.	.	.	.	.
Cc1ccccc1Nc1cc(C)c2c(O)cccc2n1	i	-21.6	i	i	7*	-7.18*	31.0*	0.532	71.3%*	i
N#CC1c2ccccc2C=CN1C(=O)c1ccccc1 (stereo unspecified)	i	-8.3	i	i	i	0.3	.	.	.	.
Cc1cc(=O)n(CC(=O)NC2CC2)c2c1c(C)nn2-c1ccccc1	i	-9.2	i	i	7*	-1.39	79.5*	0.457	i	93.5%*
Cc1cc(C)c(O)c(-c2cc(C(=O)Nc3ccc(S(=O)(=O)N4CCOCC4)cc3)[nH]n2)c1	i	-13.2	i	i	6*	0.02	133.0*	0.373*	94.3%*	+
CC1COC(c2cccn2Cc2ccccc2Cl)=N1 (stereo unspecified)	i	-5.0	i	i	i	-2.44	.	.	.	.
CC(C)(Oc1ccc(Cl)cc1)C(=O)O/N=C(\N)c1ccncc1	i	-7.6	i	i	i	1.32	.	.	.	.
CC(C)n1c(SCC(=O)NC2CCCCC2)nnc1-c1ccco1	i	-7.5	i	i	i	-0.17	.	.	.	.
CSc1nc2ccc(NS(=O)(=O)c3ccc(Cl)s3)cc2s1	i	-13.3	i	i	7*	-1.49	103.0*	0.43	i	69.5%*
CS(=O)(=O)c1ncc(Cl)c(C(=O)Nc2ccc(N3CCOCC3)cc2)n1	i	-27.4	i	i	7*	-3.94	73.0*	0.414	92.3%*	108.0%*
O=c1c2ccccc2c(-c2ccccc2)nn1-c1cc(Cl)ccc1[N+](=O)[O-]	.	.	i	.	.	.	.	.	.	.
NC(=O)CSc1nnc(COc2ccccc2)n1Cc1ccco1	i	-11.4	i	i	i	1.69	.	.	.	.
O=C(Nc1nc(-c2ccccc2)c(C(=O)c2ccccc2)s1)c1ccc(S(=O)(=O)N2CCCC2)cc1	i	-9.3	i	i	8*	-0.69	78.0*	0.492	62.7%*	96.0%*
NC1=NC[C@H](Cc2ccc(O)cc2)N1CCCCC1CCCCC1	i	-24.7	i	i	i	-2.22	.	.	.	.
COCCNC(=O)c1onc(CSc2cc(C)cc(C)c2)c1C(=O)O	i	-6.8	i	i	i	-0.81	.	.	.	.
COCCNC(=O)c1cc(-c2ccccc2)nn1CC1CC(c2cccnc2)=NO1 (stereo unspecified)	i	0.0	i	i	i	0.96	.	.	.	.
Cc1cccc(NC(=O)c2cc(-c3ccc(C)s3)nc3ccccc23)n1	-7.25*	-11.0	i	i	6*	0.18	92.5*	0.432	97.7%*	149.0%*	KCNQ1 APC inh=i
CC(C)c1ccc(NC(=O)Cn2ncn3c(cc4ccccc43)c2=O)cc1	i	-11.0	i	i	i	1.1	.	.	.	.
Cc1noc(C)c1CSCC(=O)Nc1cc(Cl)ccc1N1CCCCC1	i	-12.9	i	i	8*	-0.96	125.0*	0.378*	121.0%*	174.5%*
Cc1cc2c(cc1C)NC(c1c(C)n(C)n(-c3ccccc3)c1=O)C1=C(CC(C)(C)CC1=O)N2 (stereo unspecified)	i	-20.9	i	i	15*	-4.65	0.0	0.476	i	i
CCOc1ccc(OCCC(=O)OC(C)C(=O)Nc2ccc(Cl)cn2)cc1 (stereo unspecified)	.	.	i	.	.	.	.	.	.	.
CNC(=S)N/N=C/C1=CCC2CC1C2(C)C (stereo unspecified)	i	0.6	i	i	i	-0.52	.	.	.	.
CC(C)Oc1ccc(-c2nc(NCC3CCCO3)c3ccccc3n2)cc1 (stereo unspecified)	i	-14.2	i	i	8*	0.54	98.5*	0.456	108.3%*	120.5%*	KCNQ1 APC inh=i
Cn1nccc1C(=O)NC1CC(C)(C)Cc2c1cnn2-c1ccc(F)cc1 (stereo unspecified)	i	-6.8	i	i	6*	-0.08	0.0	0.55	i	i
SMILES	KCNK9 inh	hERG rescue	KCNK3 inh	KCNQ1 pot	KCNQ1 inh	Kir21 block	KCNQ1 block val	CHO Tl flux	KCNQ2 spec	KCNQ1 KCNE1 spec	others
CN(C)C(=O)c1cc(C(=O)c2ccc(F)cc2Cl)c[nH]1	i	-3.0	i	i	i	0.1	.	.	.	.
COc1ccccc1NC(=O)CN1CCC(n2c(C)nc3cc(F)ccc32)CC1	i	-12.6	i	i	8*	-0.61	116.5*	0.441	96.7%*	98.0%*	KCNQ1 APC inh=i
Cc1c(C(=O)NCCSCc2ccccc2)cccc1[N+](=O)[O-]	i	-4.1	i	i	i	1.47	.	.	.	.
Cc1ccc(C(=O)NC(=S)Nc2ccc(CN3CCCCC3)cc2)c(C)c1	i	-13.7	i	i	6*	-2.54	57.5*	0.49	67.0%*	63.0%*
Cc1onc(-c2ccccc2)c1CNC(=O)Nc1cccc(Cl)c1	i	-12.2	i	i	7*	0.94	75.5*	0.497	74.3%*	79.0%*
COc1cc(CNCCc2ccccc2F)ccc1OCc1ccc(Cl)nc1	i	-5.5	i	i	i	-5.11	.	.	.	.
Cc1ccc(NC(=O)C2CCN(c3ncnc4sc(C)c(C)c34)CC2)cc1S(=O)(=O)N(C)C	i	-12.0	i	i	i	1.93	.	.	.	.
O=C(CCc1ccccc1)Nc1cc(Cl)ccc1O	i	-8.0	i	i	9*	-0.57	63.0*	0.468	i	89.5%*
Cc1cc(OCC(=O)Nc2ccncc2)cc(C)c1Br	i	-19.4	i	i	8*	1.07	131.0*	0.48	96.0%*	i	KCNQ1 APC inh=i
